According to ChEMBL document CHEMBL4014276, “Diphenylurea derivatives for combating methicillin- and vancomycin-resistant Staphylococcus aureus” (Eur J Med Chem, 2017):
Values after ≈ are worked out from the molar mass of the structure shown. Active and inactive are the calls of the source. No cut-off for these calls is given here.

Tests used:
Staphylococcus aureus [1] = assay: Antibacterial activity against methicillin-resistant Staphylococcus aureus USA100 NRS382 clinical isolate after 20 hrs by broth microdilution method; type: functional; conditions: USA100 NRS382, 20 h
Summary of the method: (§1)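 CLSI broth microdilution in cation-adjusted Mueller Hinton broth; compounds serially diluted, triplicate samples; 37 °C, 20 h. MIC read visually as lowest concentration with no visible growth; mean of triplicate determinations reported.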

Staphylococcus aureus [2] = assay: Antibacterial activity against methicillin-resistant Staphylococcus aureus USA100 NRS382 clinical isolate preincubated followed by bacterial subculturing for 2 weeks; type: functional
[3] = Half life in human liver microsomes in presence of NADPH by LC-MS/MS method; type: ADME, microsome
Staphylococcus aureus [4] = assay: Antibacterial activity against methicillin-resistant Staphylococcus aureus USA400 NRS123 clinical isolate preincubated followed by bacterial subculturing for 2 weeks; type: functional
Staphylococcus aureus [5] = assay: Antibacterial activity against methicillin-resistant Staphylococcus aureus USA300 NRS384 clinical isolate preincubated followed by bacterial subculturing for 2 weeks; type: functional
Staphylococcus aureus [6] = assay: Bactericidal activity against methicillin-resistant Staphylococcus aureus USA100 NRS382 clinical isolate after 18 hrs by broth microdilution method; type: functional; conditions: USA100 NRS382, 18 h
Summary of the method: (§2)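 From MIC wells without visible growth, 5 uL spotted onto Tryptic soy agar, incubated 37 °C for at least 18 h; MBC taken as lowest concentration giving 99.9% growth inhibition.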

Staphylococcus aureus [7] = assay: Antibacterial activity against methicillin-resistant Staphylococcus aureus USA200 NRS383 clinical isolate preincubated followed by bacterial subculturing for 2 weeks; type: functional
[8] = Intrinsic clearance in human liver microsomes in presence of NADPH by LC-MS/MS method; type: ADME, microsome; conditions: read-out: CLH
Staphylococcus aureus [9] = assay: Antibacterial activity against vancomycin-resistant Staphylococcus aureus VRSA4 after 20 hrs by broth microdilution method; type: functional; conditions: VRSA4, 20 h; summary of the method: as §1
Staphylococcus aureus [10] = assay: Bactericidal activity against Staphylococcus aureus RN4220 NRS107 clinical isolate after 18 hrs by broth microdilution method; type: functional; conditions: RN4220 NRS107, 18 h; summary of the method: as §2
Staphylococcus aureus [11] = assay: Antibacterial activity against methicillin-resistant Staphylococcus aureus USA400 NRS123 clinical isolate after 20 hrs by broth microdilution method; type: functional; conditions: USA400 NRS123, 20 h; summary of the method: as §1
Staphylococcus aureus [12] = assay: Bactericidal activity against methicillin-resistant Staphylococcus aureus USA200 NRS383 clinical isolate after 18 hrs by broth microdilution method; type: functional; conditions: USA200 NRS383, 18 h; summary of the method: as §2
Staphylococcus aureus [13] = assay: Bactericidal activity against methicillin-resistant Staphylococcus aureus USA300 NRS384 clinical isolate after 18 hrs by broth microdilution method; type: functional; conditions: USA300 NRS384, 18 h; summary of the method: as §2
Staphylococcus aureus [14] = assay: Antibacterial activity against Staphylococcus aureus RN4220 NRS107 clinical isolate after 20 hrs by broth microdilution method; type: functional; conditions: RN4220 NRS107, 20 h; summary of the method: as §1
Staphylococcus aureus [15] = assay: Antibacterial activity against methicillin-resistant Staphylococcus aureus USA300 NRS384 clinical isolate after 20 hrs by broth microdilution method; type: functional; conditions: USA300 NRS384, 20 h; summary of the method: as §1
Staphylococcus aureus [16] = assay: Antibacterial activity against methicillin-resistant Staphylococcus aureus USA200 NRS383 clinical isolate after 20 hrs by broth microdilution method; type: functional; conditions: USA200 NRS383, 20 h; summary of the method: as §1
Staphylococcus aureus [17] = assay: Bactericidal activity against vancomycin-resistant Staphylococcus aureus VRSA4 after 18 hrs by broth microdilution method; type: functional; conditions: VRSA4, 18 h; summary of the method: as §2
Staphylococcus aureus [18] = assay: Bactericidal activity against vancomycin-resistant Staphylococcus aureus VRSA10 after 18 hrs by broth microdilution method; type: functional; conditions: VRSA10, 18 h; summary of the method: as §2
Staphylococcus aureus [19] = assay: Bactericidal activity against methicillin-resistant Staphylococcus aureus USA400 NRS123 clinical isolate after 18 hrs by broth microdilution method; type: functional; conditions: USA400 NRS123, 18 h; summary of the method: as §2
Staphylococcus aureus [20] = assay: Antibacterial activity against vancomycin-resistant Staphylococcus aureus VRSA10 after 20 hrs by broth microdilution method; type: functional; conditions: VRSA10, 20 h; summary of the method: as §1

| Structure (SMILES) | MIC (Staphylococcus aureus [1]) | Activity (Staphylococcus aureus [2]) | Activity (Staphylococcus aureus [4]) | Activity (Staphylococcus aureus [5]) | MBC (Staphylococcus aureus [6]) | Activity (Staphylococcus aureus [7]) | MBC (Staphylococcus aureus [10]) | MIC (Staphylococcus aureus [11]) | MBC (Staphylococcus aureus [12]) | MBC (Staphylococcus aureus [13]) | MIC (Staphylococcus aureus [16]) | MBC (Staphylococcus aureus [17]) | MBC (Staphylococcus aureus [18]) | MBC (Staphylococcus aureus [19]) | other results |
| --- | --- | --- | --- | --- | --- | --- | --- | --- | --- | --- | --- | --- | --- | --- | --- |
| C/C(=N\NC(=N)N)c1ccc(NC(=O)Nc2ccc(C(C)(C)C)cc2)cc1 | 64 µg/mL (≈ 175 µM) | Active | Active | Active | 128 µg/mL (≈ 349 µM) | Active |  |  |  |  |  |  |  |  | half-life [3]: 2.9 h; microsomal CLint [8]: 20 µL/min/mg |
| C/C(=N\NC(=N)N)c1ccc(NC(=O)Nc2ccc(OCc3ccccc3)cc2)cc1 | 4 µg/mL (≈ 9.6 µM) | Active | Active | Active | > 128 µg/mL | Active | 8 µg/mL (≈ 19.2 µM) | 8 µg/mL (≈ 19.2 µM) | 16 µg/mL (≈ 38.4 µM) | 8 µg/mL (≈ 19.2 µM) | 8 µg/mL (≈ 19.2 µM) | 8 µg/mL (≈ 19.2 µM) | > 64 µg/mL | > 64 µg/mL | MIC (Staphylococcus aureus [9]): 8 µg/mL (≈ 19.2 µM); MIC (Staphylococcus aureus [14]): 8 µg/mL (≈ 19.2 µM); MIC (Staphylococcus aureus [15]): 8 µg/mL (≈ 19.2 µM); MIC (Staphylococcus aureus [20]): 8 µg/mL (≈ 19.2 µM) |
| CCCCCCOc1ccc(NC(=O)Nc2ccc(/C(C)=N/NC(=N)N)cc2)cc1 | 4 µg/mL (≈ 9.74 µM) | Active | Active | Active | 4 µg/mL (≈ 9.74 µM) | Active | 8 µg/mL (≈ 19.5 µM) | 8 µg/mL (≈ 19.5 µM) | 8 µg/mL (≈ 19.5 µM) | 16 µg/mL (≈ 39 µM) | 4 µg/mL (≈ 9.74 µM) | 8 µg/mL (≈ 19.5 µM) | 8 µg/mL (≈ 19.5 µM) | 16 µg/mL (≈ 39 µM) | MIC (Staphylococcus aureus [9]): 8 µg/mL (≈ 19.5 µM); MIC (Staphylococcus aureus [14]): 8 µg/mL (≈ 19.5 µM); MIC (Staphylococcus aureus [15]): 8 µg/mL (≈ 19.5 µM); MIC (Staphylococcus aureus [20]): 8 µg/mL (≈ 19.5 µM) |
| CCC(CC)COc1ccc(NC(=O)Nc2ccc(/C(C)=N/NC(=N)N)cc2)cc1 | 128 µg/mL (≈ 312 µM) | Active | Active | Active |  | Active |  |  |  |  |  |  |  |  |  |
| CC(=O)Oc1ccccc1C(=O)Nc1ccc(/C(C)=N/NC(=N)N)cc1 |  |  |  |  |  |  |  | > 32 µg/mL |  |  |  |  |  |  |  |
| C/C(=N\NC(=N)N)c1ccc(NC(=O)c2cc(F)c(F)c(F)c2)cc1 |  |  |  |  |  |  |  | 16 µg/mL (≈ 45.8 µM) |  |  |  |  |  |  |  |
| C/C(=N\NC(=N)N)c1ccc(NC(=O)c2cccc(Oc3ccccc3)c2)cc1 |  |  |  |  |  |  |  | 16 µg/mL (≈ 41.3 µM) |  |  |  |  |  |  |  |
| CC(=O)NC[C@H]1CN(c2ccc(N3CCOCC3)c(F)c2)C(=O)O1 [LINEZOLID] |  |  |  |  | 16 µg/mL (≈ 47.4 µM) |  | 32 µg/mL (≈ 94.9 µM) |  | 32 µg/mL (≈ 94.9 µM) | 16 µg/mL (≈ 47.4 µM) |  | 8 µg/mL (≈ 23.7 µM) | 16 µg/mL (≈ 47.4 µM) | 32 µg/mL (≈ 94.9 µM) |  |
| C/C(=N\NC(=N)N)c1ccc(NC(=O)Cc2cc(F)cc(F)c2)cc1 |  |  |  |  |  |  |  | 16 µg/mL (≈ 46.3 µM) |  |  |  |  |  |  |  |
| C/C(=N\NC(=N)N)c1ccc(NC(=O)Nc2ccc(OC3CCCC3)cc2)cc1 | 64 µg/mL (≈ 162 µM) | Active | Active | Active | 64 µg/mL (≈ 162 µM) | Active |  |  | 128 µg/mL (≈ 324 µM) |  | 64 µg/mL (≈ 162 µM) |  |  |  |  |
| CCCCCCCCOc1ccc(NC(=O)Nc2ccc(/C(C)=N/NC(=N)N)cc2)cc1 | 16 µg/mL (≈ 36.5 µM) | Active | Active | Active | 32 µg/mL (≈ 73 µM) | Active | 32 µg/mL (≈ 73 µM) | 32 µg/mL (≈ 73 µM) | 16 µg/mL (≈ 36.5 µM) | 16 µg/mL (≈ 36.5 µM) | 16 µg/mL (≈ 36.5 µM) | 32 µg/mL (≈ 73 µM) | 32 µg/mL (≈ 73 µM) | 32 µg/mL (≈ 73 µM) | MIC (Staphylococcus aureus [9]): 16 µg/mL (≈ 36.5 µM); MIC (Staphylococcus aureus [14]): 16 µg/mL (≈ 36.5 µM); MIC (Staphylococcus aureus [15]): 16 µg/mL (≈ 36.5 µM); MIC (Staphylococcus aureus [20]): 16 µg/mL (≈ 36.5 µM) |
| C/C(=N\NC(=N)N)c1ccc(NC(=O)Cc2ccc(F)cc2)cc1 |  |  |  |  |  |  |  | 16 µg/mL (≈ 48.9 µM) |  |  |  |  |  |  |  |
| C/C(=N\NC(=N)N)c1ccc(NC(=O)Nc2nc3ccccc3s2)cc1 |  |  |  |  |  |  |  | 10 µg/mL (≈ 27.2 µM) |  |  |  |  |  |  |  |
